pKi: −log10 of the molar value.
What was measured:
Assay in all cases: Radioligand binding
hA1AR = target: T1, hA1AR (Homo sapiens, UniProt P30542); details: read-out: hA1 % of inhibition
T1 sequence (P30542 1-326): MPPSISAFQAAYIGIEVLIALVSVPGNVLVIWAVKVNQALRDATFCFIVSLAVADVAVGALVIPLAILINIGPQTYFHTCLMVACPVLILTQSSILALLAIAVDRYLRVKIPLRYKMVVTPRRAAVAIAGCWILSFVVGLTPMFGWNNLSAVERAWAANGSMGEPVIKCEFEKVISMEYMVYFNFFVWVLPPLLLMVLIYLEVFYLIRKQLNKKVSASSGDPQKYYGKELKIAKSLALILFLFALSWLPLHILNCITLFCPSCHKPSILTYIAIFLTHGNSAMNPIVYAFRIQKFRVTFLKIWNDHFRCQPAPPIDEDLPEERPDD
Procedure, shortened: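 Membranes came from CHO cells expressing recombinant hA1AR, labelled with [3H]R-PIA. ADA (3 units/mL) was present during membrane preparation, a 30 min 30 °C preincubation and radioligand incubation. Test compound was dissolved in DMSO and diluted in buffer, DMSO ≤2% final. Incubations ended by GF/B filtration and three buffer rinses. The read-out is % inhibition of specific binding at a single concentration.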

hA2AAR = hA2AAR (Homo sapiens, UniProt P29274); details: for hA1/hA2A: selectivity ratio of Ki values
hA2AAR, sequence (P29274 whole entry): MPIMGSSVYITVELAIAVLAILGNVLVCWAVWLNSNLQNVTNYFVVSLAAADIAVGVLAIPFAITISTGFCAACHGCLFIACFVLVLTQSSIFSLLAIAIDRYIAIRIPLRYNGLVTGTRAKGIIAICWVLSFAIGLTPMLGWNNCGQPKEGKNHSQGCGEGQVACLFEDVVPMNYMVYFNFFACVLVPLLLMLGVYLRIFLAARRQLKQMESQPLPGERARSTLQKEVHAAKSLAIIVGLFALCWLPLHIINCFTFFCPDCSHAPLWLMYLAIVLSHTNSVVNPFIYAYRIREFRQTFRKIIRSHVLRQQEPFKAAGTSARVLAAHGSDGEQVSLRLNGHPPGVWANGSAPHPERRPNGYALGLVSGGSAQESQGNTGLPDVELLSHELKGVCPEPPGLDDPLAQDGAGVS

hA3AR = target: T2, hA3AR (Homo sapiens, UniProt P0DMS8); details: for hA2A/hA3 / hA1/hA3: selectivity ratio of Ki values
T2 sequence (P0DMS8 1-318): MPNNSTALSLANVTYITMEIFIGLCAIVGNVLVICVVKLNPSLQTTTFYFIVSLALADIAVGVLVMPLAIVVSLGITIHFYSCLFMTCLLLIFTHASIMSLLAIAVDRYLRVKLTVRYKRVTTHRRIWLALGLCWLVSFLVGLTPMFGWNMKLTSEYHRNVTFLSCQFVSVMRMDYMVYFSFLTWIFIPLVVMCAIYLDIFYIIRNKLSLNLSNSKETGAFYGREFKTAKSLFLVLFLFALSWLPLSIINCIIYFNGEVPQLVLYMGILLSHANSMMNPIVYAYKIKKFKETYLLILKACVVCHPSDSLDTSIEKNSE
Procedure, shortened: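 Displacement of [125I]AB-MECA binding on membranes from CHO cells expressing recombinant hA3AR. […] ADA (3 units/mL) was present during membrane preparation, a 30 min 30 °C preincubation and radioligand incubation. DMSO was ≤2% final. At least six competitor concentrations spanning 3 log units were used. Incubations ended by GF/B filtration and three rinses.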

Cn1cc2c(nc(NC(=O)Nc3ccc(CC(=O)NCCCCNC(=S)Nc4ccc(-c5c6ccc(=O)cc-6oc6cc(O)ccc56)c(C(=O)O)c4)cc3)n3nc(-c4ccco4)nc23)n1 [Compound 15, 5-(3-(4-(2-(4-(3-(2-(furan-2-yl)-8-methyl-8H-pyrazolo[4,3-e][1,2,4]triazolo[1,5-c]pyrimidin-5-yl)ureido)phenyl)acetamido)butyl)thioureido)-2-(6-hydroxy-3-oxo-3H-xanthen-9-yl)benzoate]
inhibition at 10 µM (hA1AR): 28% | hA1/hA2A (hA2AAR): >129 | hA2A/hA3 (hA3AR): 0.82

Cn1cc2c(nc(NC(=O)Nc3ccc(CC(=O)NCCCNC(=S)Nc4ccc(-c5c6ccc(=O)cc-6oc6cc(O)ccc56)c(C(=O)O)c4)cc3)n3nc(-c4ccco4)nc23)n1 [Compound 14, 5-(3-(3-(2-(4-(3-(2-(furan-2-yl)-8-methyl-8H-pyrazolo[4,3-e][1,2,4]triazolo[1,5-c]pyrimidin-5-yl)ureido)phenyl)acetamido)propyl)thioureido)-2-(6-hydroxy-3-oxo-3H-xanthen-9-yl)benzoate]
inhibition at 10 µM (hA1AR): 27% | hA1/hA2A (hA2AAR): >96 | hA1/hA3 (hA3AR): >96 | hA2A/hA3 (hA3AR): 1

Cn1cc2c(nc(NC(=O)Nc3ccc(CC(=O)NCCOCCOCCNC(=S)Nc4ccc(-c5c6ccc(=O)cc-6oc6cc(O)ccc56)c(C(=O)O)c4)cc3)n3nc(-c4ccco4)nc23)n1 [Compound 17, 5-(3-(2-(2-(2-(2-(4-(3-(2-(furan-2-yl)-8-methyl-8H-pyrazolo[4,3-e][1,2,4]triazolo[1,5-c]pyrimidin-5-yl)ureido)phenyl)acetamido)ethoxy)ethoxy)ethyl)thioureido)-2-(6-hydroxy-3-oxo-3H-xanthen-9-yl)benzoate]
inhibition at 10 µM (hA1AR): 29% | pKi (hA2AAR): 7.02 | hA1/hA2A (hA2AAR): >94 | pKi (hA3AR): 6.86 | hA1/hA3 (hA3AR): >73 | hA2A/hA3 (hA3AR): 0.69
